Laboratory results reported in ChEMBL document CHEMBL1153232, “Synthesis and screening of a CaaL peptide library versus FTase reveals a surprising number of substrates” (Bioorg Med Chem Lett, 2010).
Activity calls are given as the source filed them. The rule behind the calls is not given here. Peptide text beside a SMILES is read from it. * marks the point of attachment. Dansyl = CN(C)c1cccc2c(S(=O)(=O)*)cccc12

How the values were obtained:
[1] = target: Protein farnesyltransferase subunit beta (Homo sapiens) (UniProt P49356); test: Substrate activity for FTase assessed as increase in fluorescence by spectrofluorimetry in presence of farnesyl diphosphate relative to DnGCVLS; parameters: concentration or dose not given beside the values
[2] = target: Protein farnesyltransferase subunit beta (Homo sapiens) (UniProt P49356); test: Activity at FTase assessed as formation of farnesylated peptide after 60 mins by HPLC
How it was run: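 Peptide (3 μM) with 9 μM FPP and recombinant mammalian FTase (0.05 μM), incubated 60 min. HPLC scored conversion to farnesylated peptide: complete; nearly complete; 25% to 50%; less than 25%; no product.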

[3] = target: Protein farnesyltransferase subunit beta (Homo sapiens) (UniProt P49356); test: Ratio of kcat to km for FTase in presence of farnesyl diphosphate
How it was run: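 Steady-state kinetics at saturating FPP (10 μM), 0.2-10 μM dansyl peptide, 20-100 nM FTase (at least 5-fold below peptide). Buffer: 50 mM HEPPSO pH 7.8, 5 mM TCEP, 5 mM MgCl2, 25 °C. Peptide preincubated 20 min in buffer, then FTase and FPP added. Fluorescence (ex 340, em 520 nm) followed over time and converted to kcat/KM.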

Sequence of Protein farnesyltransferase subunit beta (Homo sapiens) (P49356 whole entry): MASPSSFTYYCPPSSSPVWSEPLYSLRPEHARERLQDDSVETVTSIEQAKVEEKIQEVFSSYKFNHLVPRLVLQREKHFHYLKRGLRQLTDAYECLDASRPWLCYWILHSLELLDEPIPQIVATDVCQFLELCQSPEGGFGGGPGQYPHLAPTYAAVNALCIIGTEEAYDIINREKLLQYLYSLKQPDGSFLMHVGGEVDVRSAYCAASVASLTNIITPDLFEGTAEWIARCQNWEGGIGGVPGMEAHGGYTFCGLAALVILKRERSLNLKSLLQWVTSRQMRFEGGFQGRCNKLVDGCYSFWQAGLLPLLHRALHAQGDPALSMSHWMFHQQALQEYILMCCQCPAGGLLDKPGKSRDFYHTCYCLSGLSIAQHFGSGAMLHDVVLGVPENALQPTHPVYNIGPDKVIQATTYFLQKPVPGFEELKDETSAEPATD

Activity [1] [%] | Activity [2] | Ratio [3] [mM⁻¹ s⁻¹] | SMILES
< 5 |  |  | CC(C)C[C@H](NC(=O)[C@H](CC(C)C)NC(=O)[C@@H](NC(=O)[C@H](CS)NC(=O)CNS(=O)(=O)c1cccc2c(N(C)C)cccc12)C(C)C)C(=O)O (Dansyl-GCVLL-OH)
0 | < 25% |  | CC(C)C[C@H](NC(=O)[C@H](CC(C)C)NC(=O)[C@H](CO)NC(=O)[C@H](CS)NC(=O)CNS(=O)(=O)c1cccc2c(N(C)C)cccc12)C(=O)O (Dansyl-GCSLL-OH)
0 | inactive |  | CC(C)C[C@H](NC(=O)[C@@H](NC(=O)[C@H](CO)NC(=O)[C@H](CS)NC(=O)CNS(=O)(=O)c1cccc2c(N(C)C)cccc12)[C@@H](C)O)C(=O)O (Dansyl-GCSTL-OH)
0 | inactive |  | CC(C)C[C@H](NC(=O)[C@H](C)NC(=O)[C@H](Cc1cnc[nH]1)NC(=O)[C@H](CS)NC(=O)CNS(=O)(=O)c1cccc2c(N(C)C)cccc12)C(=O)O (Dansyl-GCHAL-OH)
22 | Active | 12 | CC[C@H](C)[C@H](NC(=O)[C@H](CC(N)=O)NC(=O)[C@H](CS)NC(=O)CNS(=O)(=O)c1cccc2c(N(C)C)cccc12)C(=O)N[C@@H](CC(C)C)C(=O)O (Dansyl-GCNIL-OH)
0 | inactive |  | CC(C)C[C@H](NC(=O)[C@H](CO)NC(=O)[C@H](CS)NC(=O)[C@H](CS)NC(=O)CNS(=O)(=O)c1cccc2c(N(C)C)cccc12)C(=O)O (Dansyl-GCCSL-OH)
0 | inactive |  | CC(C)C[C@H](NC(=O)[C@H](Cc1ccccc1)NC(=O)[C@H](CO)NC(=O)[C@H](CS)NC(=O)CNS(=O)(=O)c1cccc2c(N(C)C)cccc12)C(=O)O (Dansyl-GCSFL-OH)
< 5 |  |  | CC(C)C[C@H](NC(=O)[C@H](CC(C)C)NC(=O)[C@H](CCCNC(=N)N)NC(=O)[C@H](CS)NC(=O)CNS(=O)(=O)c1cccc2c(N(C)C)cccc12)C(=O)O (Dansyl-GCRLL-OH)
0 | inactive |  | CC(C)C[C@H](NC(=O)CNC(=O)[C@@H](NC(=O)[C@H](CS)NC(=O)CNS(=O)(=O)c1cccc2c(N(C)C)cccc12)C(C)C)C(=O)O (Dansyl-GCVGL-OH)
9 | Active | 8.1 | CSCC[C@H](NC(=O)[C@H](CC(C)C)NC(=O)[C@H](CS)NC(=O)CNS(=O)(=O)c1cccc2c(N(C)C)cccc12)C(=O)N[C@@H](CC(C)C)C(=O)O (Dansyl-GCLML-OH)
0 | inactive |  | CC(C)C[C@H](NC(=O)[C@H](CC(N)=O)NC(=O)[C@H](CCC(N)=O)NC(=O)[C@H](CS)NC(=O)CNS(=O)(=O)c1cccc2c(N(C)C)cccc12)C(=O)O (Dansyl-GCQNL-OH)
0 | inactive |  | CC(C)C[C@H](NC(=O)CNC(=O)CNC(=O)[C@H](CS)NC(=O)CNS(=O)(=O)c1cccc2c(N(C)C)cccc12)C(=O)O (Dansyl-GCGGL-OH)
101 | Active | 43 | CC[C@H](C)[C@H](NC(=O)[C@H](CS)NC(=O)CNS(=O)(=O)c1cccc2c(N(C)C)cccc12)C(=O)N[C@H](C(=O)N[C@@H](CC(C)C)C(=O)O)[C@@H](C)CC (Dansyl-GCIIL-OH)
71 | Active | 27 | CC[C@H](C)[C@H](NC(=O)[C@H](C)NC(=O)[C@H](CS)NC(=O)CNS(=O)(=O)c1cccc2c(N(C)C)cccc12)C(=O)N[C@@H](CC(C)C)C(=O)O (Dansyl-GCAIL-OH)
< 5 | Active |  | CC[C@H](C)[C@H](NC(=O)[C@H](CC(C)C)NC(=O)[C@H](CS)NC(=O)CNS(=O)(=O)c1cccc2c(N(C)C)cccc12)C(=O)N[C@@H](CC(C)C)C(=O)O (Dansyl-GCLIL-OH)
< 5 |  |  | CC(C)C[C@H](NC(=O)[C@H](CC(C)C)NC(=O)[C@H](CC(C)C)NC(=O)[C@H](CS)NC(=O)CNS(=O)(=O)c1cccc2c(N(C)C)cccc12)C(=O)O (Dansyl-GCLLL-OH)
0 | < 25% |  | CC(C)C[C@H](NC(=O)[C@H](CC(C)C)NC(=O)[C@H](CCC(N)=O)NC(=O)[C@H](CS)NC(=O)CNS(=O)(=O)c1cccc2c(N(C)C)cccc12)C(=O)O (Dansyl-GCQLL-OH)
15 | Active | 8 | CC[C@H](C)[C@H](NC(=O)[C@H](CS)NC(=O)CNS(=O)(=O)c1cccc2c(N(C)C)cccc12)C(=O)N[C@@H](CC(C)C)C(=O)N[C@@H](CC(C)C)C(=O)O (Dansyl-GCILL-OH)
0 |  |  | CC(C)C[C@H](NC(=O)[C@@H](NC(=O)[C@H](CO)NC(=O)[C@H](CS)NC(=O)CNS(=O)(=O)c1cccc2c(N(C)C)cccc12)C(C)C)C(=O)O (Dansyl-GCSVL-OH)
< 5 |  |  | CC[C@H](C)[C@H](NC(=O)[C@@H]1CCCN1C(=O)[C@H](CS)NC(=O)CNS(=O)(=O)c1cccc2c(N(C)C)cccc12)C(=O)N[C@@H](CC(C)C)C(=O)O (Dansyl-GCPIL-OH)

Activity [1] [%] | Activity [2] | Ratio [3] [mM⁻¹ s⁻¹] | SMILES
0 | inactive |  | CSCC[C@H](NC(=O)[C@H](CS)NC(=O)CNS(=O)(=O)c1cccc2c(N(C)C)cccc12)C(=O)N[C@@H](CCC(=O)O)C(=O)N[C@@H](CC(C)C)C(=O)O (Dansyl-GCMEL-OH)
0 |  |  | CC(C)C[C@H](NC(=O)[C@H](CC(C)C)NC(=O)[C@@H](NC(=O)[C@H](CS)NC(=O)CNS(=O)(=O)c1cccc2c(N(C)C)cccc12)[C@@H](C)O)C(=O)O (Dansyl-GCTLL-OH)
45 | Active | 33 | CC[C@H](C)[C@H](NC(=O)[C@@H](NC(=O)[C@H](CS)NC(=O)CNS(=O)(=O)c1cccc2c(N(C)C)cccc12)[C@@H](C)O)C(=O)N[C@@H](CC(C)C)C(=O)O (Dansyl-GCTIL-OH)
0 | < 25% |  | CC(C)C[C@H](NC(=O)[C@H](CCC(N)=O)NC(=O)[C@H](CC(C)C)NC(=O)[C@H](CS)NC(=O)CNS(=O)(=O)c1cccc2c(N(C)C)cccc12)C(=O)O (Dansyl-GCLQL-OH)
0 | inactive |  | CC(C)C[C@H](NC(=O)[C@@H]1CCCN1C(=O)[C@H](Cc1cnc[nH]1)NC(=O)[C@H](CS)NC(=O)CNS(=O)(=O)c1cccc2c(N(C)C)cccc12)C(=O)O (Dansyl-GCHPL-OH)
0 | inactive |  | CC(C)C[C@H](NC(=O)[C@H](Cc1ccc(O)cc1)NC(=O)[C@H](C)NC(=O)[C@H](CS)NC(=O)CNS(=O)(=O)c1cccc2c(N(C)C)cccc12)C(=O)O (Dansyl-GCAYL-OH)
< 5 |  |  | CC(C)C[C@H](NC(=O)[C@H](CC(C)C)NC(=O)[C@H](CS)NC(=O)[C@H](CS)NC(=O)CNS(=O)(=O)c1cccc2c(N(C)C)cccc12)C(=O)O (Dansyl-GCCLL-OH)
0 | inactive |  | CC(C)C[C@H](NC(=O)[C@H](C)NC(=O)[C@@H](NC(=O)[C@H](CS)NC(=O)CNS(=O)(=O)c1cccc2c(N(C)C)cccc12)[C@@H](C)O)C(=O)O (Dansyl-GCTAL-OH)
0 | inactive |  | CC(C)C[C@H](NC(=O)[C@H](CS)NC(=O)CNC(=O)[C@H](CS)NC(=O)CNS(=O)(=O)c1cccc2c(N(C)C)cccc12)C(=O)O (Dansyl-GCGCL-OH)
18 | Active | 5 | CC[C@H](C)[C@H](NC(=O)[C@H](CO)NC(=O)[C@H](CS)NC(=O)CNS(=O)(=O)c1cccc2c(N(C)C)cccc12)C(=O)N[C@@H](CC(C)C)C(=O)O (Dansyl-GCSIL-OH)
0 | inactive |  | CC(C)C[C@H](NC(=O)[C@H](CCC(N)=O)NC(=O)CNC(=O)[C@H](CS)NC(=O)CNS(=O)(=O)c1cccc2c(N(C)C)cccc12)C(=O)O (Dansyl-GCGQL-OH)
< 5 |  |  | CC(C)C[C@H](NC(=O)[C@H](CC(C)C)NC(=O)[C@H](C)NC(=O)[C@H](CS)NC(=O)CNS(=O)(=O)c1cccc2c(N(C)C)cccc12)C(=O)O (Dansyl-GCALL-OH)
0 | inactive |  | CC(C)C[C@H](NC(=O)[C@H](CCC(N)=O)NC(=O)[C@H](CO)NC(=O)[C@H](CS)NC(=O)CNS(=O)(=O)c1cccc2c(N(C)C)cccc12)C(=O)O (Dansyl-GCSQL-OH)
11 | Active | 7 | CC(C)C[C@H](NC(=O)[C@@H](NC(=O)[C@H](CS)NC(=O)[C@H](CS)NC(=O)CNS(=O)(=O)c1cccc2c(N(C)C)cccc12)C(C)C)C(=O)O (Dansyl-GCCVL-OH)
0 | inactive |  | CC(C)C[C@H](NC(=O)CNC(=O)[C@H](CC(C)C)NC(=O)[C@H](CS)NC(=O)CNS(=O)(=O)c1cccc2c(N(C)C)cccc12)C(=O)O (Dansyl-GCLGL-OH)
0 | inactive |  | CC(C)C[C@H](NC(=O)[C@H](CCCCN)NC(=O)[C@H](CCC(=O)O)NC(=O)[C@H](CS)NC(=O)CNS(=O)(=O)c1cccc2c(N(C)C)cccc12)C(=O)O (Dansyl-GCEKL-OH)
0 | inactive |  | CC(C)C[C@H](NC(=O)[C@@H]1CCCN1C(=O)[C@H](CC(N)=O)NC(=O)[C@H](CS)NC(=O)CNS(=O)(=O)c1cccc2c(N(C)C)cccc12)C(=O)O (Dansyl-GCNPL-OH)
< 5 |  |  | CC(C)C[C@H](NC(=O)[C@@H](NC(=O)[C@H](CCCCN)NC(=O)[C@H](CS)NC(=O)CNS(=O)(=O)c1cccc2c(N(C)C)cccc12)C(C)C)C(=O)O (Dansyl-GCKVL-OH)
< 5 |  |  | CC(C)C[C@H](NC(=O)[C@@H](NC(=O)[C@H](CC(C)C)NC(=O)[C@H](CS)NC(=O)CNS(=O)(=O)c1cccc2c(N(C)C)cccc12)C(C)C)C(=O)O (Dansyl-GCLVL-OH)
